Apaf1 inhib – blocks human Apaf-1 apoptosome activity. O14727. reconstituted apoptosome caspase-3 activity, DEVD-Rh110 fluorescence. inhibition, % at 20 µM. 0.71% of 330,000 active. AID 489030; active = inhibition of at least 40% at 20 µM;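 note: plate controls were DMSO wells for no effect and DEVD-CHO caspase inhibitor wells for full effect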
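detection = Rh110 fluorescence intensity | test system = biochemical Apaf-1 apoptosome reconstitution | also added = cytochrome c and DEVD-Rh110 substrate | schedule = 30 min plus 50 min, RT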
MEKK3 PB1 HTS – MEKK3-MEK5 PB1 interaction, increase or decrease | Q99759 | bead-based flow cytometry, Alexa488-MEK5 binding to MEKK3; actives lie on both sides; 0 = blocked by unlabeled MEK5, 100 = vehicle | binding response (% of control), % at 10 µM | 1.4% of 290,000 active;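 active = binding response more than 3 SD above or below the average of its plate-row segment, actives on both sides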;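 note: Alexa488 bead fluorescence after subtracting the streptavidin-only scavenger bead signal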
MEKK2wt PB1 HTS – raises or lowers MEK5 binding to wildtype human MEKK2 PB1 domain. bead flow cytometry, Alexa488-MEK5 binding to MEKK2 WT; actives lie on both sides. AID 1531. binding response (% of control), % at 10 µM. Q9Y2U5. 1.1% of 290,000 active; in the data active = binding response below about 67% or above about 130%
UBC13 inh – inhibitors of human UBC13 polyubiquitin chain formation; TR-FRET; AID 485273; 0.47% of 330,000 active; P61088; inhibition, % at 20 µM; in the data active = inhibition above about 45%, passing the limit was not always enough
MEKK2 mut-MEK5 – signal of MEK5 binding to mutant human MEKK2 PB1 domain; bead flow cytometry, Alexa488-MEK5 binding to MEKK2 mutant; percent response, % at 10 µM; 0.35% of 290,000 active; AID 1530; in the data active = percent response above about 24%, passing the limit was not always enough
MEKK2wt confirm – raises or lowers MEK5 binding to wildtype human MEKK2, retest; shares compounds with MEKK3 PB1 HTS; bead flow cytometry, Alexa488-MEK5 binding to MEKK2 WT; actives lie on both sides; binding response (% of control), % at 10 µM; 2.4% of 5,900 active; AID 1892; in the data active = binding response below about 16% or above about 210%; inactive = in between
MEKK2mut confirm – signal of MEK5 binding to mutant human MEKK2, retest; bead flow cytometry, Alexa488-MEK5 binding to MEKK2 mutant; percent response, % at 10 µM; shares compounds with MEKK3 PB1 HTS; 2% of 5,900 active; in the data active = percent response mostly above about 71%, no sharp cut-off; inactive = mostly below about 38%;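 note: higher means compound restores mutant binding toward wildtype level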
MEKK3 confirm – confirmation of inhibitors of MEK5 binding to human MEKK3; AID 1894; 1.8% of 5,900 active; binding response (% of control), % at 10 µM; bead flow cytometry, Alexa488-MEK5 binding to MEKK3; active compounds read low; shares compounds with MEKK3 PB1 HTS;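 active = binding response below 72% of control, or above a set upper limit, though filed actives all read lower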;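 note: 100% = DMSO only wells and 0% = binding blocked by excess unlabeled MEK5; lower values mean stronger disruption of MEK5 binding to MEKK3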
An asterisk follows results filed as active; . = no result given; [ ] = dose if it differs, or a comment. Compounds with a hit are over-represented: about 2.9% of the library has one in this group of screens.

SMILES	Apaf1 inhib	MEKK3 PB1 HTS	MEKK2wt PB1 HTS	UBC13 inh	MEKK2 mut-MEK5	MEKK2wt confirm	MEKK2mut confirm	MEKK3 confirm
O=C(NCc1nc2ccccc2[nH]1)C1=C[C@H](C2CC2)C[C@H](OCCCCO)O1	-1	79*[inhibitor]	94	-4	-3	96	0	103
Cc1c(CN(C)C)c2c(n1C)C(=O)c1ccc(Br)cc1-2	6	99	100	-161	0	.	.	.
c1ccc2nc3ccccc3nc2c1	3	46*[inhibitor]	68	-12	1	103	7	105
COc1ccc(C(C(=O)NC(C)(C)C)N(Cc2cccnc2)C(=O)CCC(=O)Nc2cc(C)on2)cc1 (centres undefined)	-4	100	101	-5	-3	.	.	.
CCOc1ccc(NC(=O)CN(C)C(=O)c2ccccc2CCc2ccccc2)cc1OCC	25	.	.	-2	.	.	.	.
CCc1ccc(C2=NN(S(C)(=O)=O)C(c3cccs3)C2)cc1 (centres undefined)	22	12*[inhibitor]	.	-1	.	93	3	93
COc1ccc(N2CCN(C(=O)CSc3nnc4c(C)cc5cc(C)ccc5n34)CC2)cc1	30	.	.	-19	.	.	.	.
COCCNC(=O)C1=NOC(Cn2cc(C#N)c(=O)n(C)c2=O)C1 (centres undefined)	-5	145*	129	3	6	100	4	108
CSc1ccc(CN2CCC(CO)(Cc3ccc(Cl)cc3)CC2)cc1	4	105	140*	8	19	137	21	106
COc1ccc(S(=O)(=O)N2CCN(C(=O)CSC(=S)N3CCCC3)CC2)cc1	-6	.	.	4	.	.	.	.
COC(=O)C(Cc1ccccc1)NC(=O)CC(C)CC(=O)Nc1ccc(C)cc1 (centres undefined)	1	109	107	8	3	.	.	.
O=C(Cn1cc[n+](CC(=O)c2ccc(Cl)cc2Cl)c1)c1ccc(Cl)cc1Cl	20	109	174*	35	39	153	24	108
CCc1nccn1-c1cc(C(C)(C)C)nc2c(-c3ccc(Cl)cc3)cnn12	29	151*	110	-6	1	102	0	99
CCOc1ccccc1NC(=O)C(OC(=O)c1ccccc1O)c1ccccc1 (centres undefined)	7	97	93	30	-1	.	.	.
Fc1ccc(-c2csc(/C=C/c3ccc4c(c3)OCO4)n2)cc1	9	112	103	-4	0	.	.	.
C=CCn1c(=O)c2c(nc(-n3nc(C)cc3C)n2C)n(C)c1=O	-3	101	102	0	0	.	.	.
OC(COc1ccccc1Cl)CN1CCN(CC(O)COc2ccccc2Cl)CC1 (centres undefined)	27	109	150*	17	35*	155	27	104
COC(=O)/C=C1\C(=O)N(c2nc3ccccc3s2)C(=S)N1c1ccc(F)cc1	30	1.0*[inhibitor]	0.0*[inhibitor]	-9	-41	99	0	99
O=C(O)/C=C/c1ccc([N+](=O)[O-])o1	-5	130*	115	-4	-55	101	-5	102
CCOC(=O)/C(=N\Nc1ccc(Cl)cc1)c1csc(Nc2ccccc2)n1	-4	109	135*	-5	8	134	10	105
O=C(O)CCCNc1c(C(=O)Nc2ccc(Cl)cc2)cc([N+](=O)[O-])cc1[N+](=O)[O-]	10	135*	118	-28	11	105	8	107
C/C(=N\NC(=O)CSc1nc(C)[nH]c1[N+](=O)[O-])c1ccc(F)cc1	-7	57	57	7	-34	.	.	.
CCc1ccc(CNCc2ccc(OCC(O)CN(C)Cc3ccccc3)cc2)nc1 (centres undefined)	-14	105	170*	15	59*	148	28	109
CCN(CC)CCNC(=O)c1ccc(NC(=O)c2cn(-c3ccccc3)nc2-c2cccs2)cc1	25	107	212*	103*	49	212*	53	108
Cc1c(C(=O)Nc2ccc(Cl)cc2)c2ccccn2c1C(=O)c1ccc([N+](=O)[O-])cc1	3	107	101	-41	0	.	.	.

Screening data deposited in PubChem BioAssay by several laboratories.
